Measurements of several laboratories.
Compare with care: the assays were run in different laboratories.
ADRA2C: Alpha-2C adrenergic receptor (ADRA2C, Homo sapiens, UniProt P18825)
PLEKHA3: PLEKHA3 (Homo sapiens, UniProt Q9HB20)
Fibroblast growth factor 14: Fibroblast growth factor 14 (Homo sapiens, UniProt Q92915)

SMILES	target	test	measurement	result
Cc1cc(Oc2ncccc2CN2CCN(c3ccccc3C#N)CC2)ccc1-c1c(C)c(=O)[nH]c(=O)n1C	ADRA2C	ligand displacement, radioligand	Ki	56.3 nM
CCOc1ccc(C(=O)CC(SCc2ccc(Br)cc2)C(=O)O)cc1 (stereo not drawn)	PLEKHA3	ligand displacement, FP	Ki	18600 nM
Cc1cc(Oc2ncccc2CN2CCN(Cc3ccc(F)cc3)CC2)ccc1-c1c(C)c(=O)[nH]c(=O)n1C	ADRA2C	ligand displacement, radioligand	Ki	206 nM
CCOc1ccc(C(=O)CC(SCc2ccc(OC)cc2)C(=O)O)cc1 (stereo not drawn)	PLEKHA3	ligand displacement, FP	Ki	27000 nM
CCOC(=O)c1cccc(NC(=O)Cn2cc(CO)c3ccccc32)c1	Fibroblast growth factor 14	binding, SPR	Kd	293 nM
COc1ccc(C(=O)CC(SCc2ccc(Cl)cc2)C(=O)O)cc1 (stereo not drawn)	PLEKHA3	ligand displacement, FP	Ki	13200 nM
Cc1cc(Oc2ncccc2CN2CCN(c3ccc([N+](=O)[O-])cc3C(F)(F)F)CC2)ccc1-c1c(C)c(=O)[nH]c(=O)n1C	ADRA2C	ligand displacement, radioligand	Ki	401 nM
CC(=O)Nc1ccc(Oc2ccc3c(c2)C(=O)N(c2cc(C)ccc2C)C3=O)cc1	Fibroblast growth factor 14	binding, SPR	Kd	13600 nM
CCOc1ccc(C(=O)CC(SCc2ccc(F)cc2)C(=O)O)cc1 (stereo not drawn)	PLEKHA3	ligand displacement, FP	Ki	13800 nM
Cc1cccc(NC(=O)Cn2cc(CO)c3ccccc32)c1	Fibroblast growth factor 14	binding, SPR	Kd	1900 nM
CCOc1ccc(C(=O)CC(SCc2cccc(Br)c2)C(=O)O)cc1 (stereo not drawn)	PLEKHA3	ligand displacement, FP	Ki	6030 nM
Cc1cc(Oc2ncccc2CN2CCN(c3ccc(Br)cc3)CC2)ccc1-c1c(C)c(=O)[nH]c(=O)n1C	ADRA2C	ligand displacement, radioligand	Ki	76.1 nM
COc1nc(-c2cccc(-c3ccccc3)c2C)ccc1CNCCNC(=O)CCCCCCCCCCC(=O)N1CCN(CCNC(=O)c2cc3c(=O)n4cccc(C)c4nc3n(CCc3cccs3)c2=N)CC1	Programmed cell death 1 ligand 1 (Cd274, Mus musculus, UniProt Q9EP73)	binding, BLI	Kd	625 nM
Cc1cc(Oc2ncccc2CN2CCN(c3cccc4ccccc34)CC2)ccc1-c1c(C)c(=O)[nH]c(=O)n1C	ADRA2C	ligand displacement, radioligand	Ki	14.3 nM
c1coc(-c2n[nH]cc2-c2ccnc3ccccc23)c1	Mitogen-activated protein kinase 14 (MAPK14, Homo sapiens, UniProt Q16539)	enzyme activity, inhibitor, ADP detection	IC50	1800 nM
